Data published in ChEMBL document CHEMBL1777723, “Design, synthesis, and evaluation of bromo-retrochalcone derivatives as protein tyrosine phosphatase 1B inhibitors” (Bioorg Med Chem Lett, 2011).

Experiments:
[1] = target: T1, Tyrosine-protein phosphatase non-receptor type 1 (Homo sapiens) (UniProt P18031); assay: (§1) Inhibition of recombinant human PTP1B using p-nitrophenyl phosphate as substrate after 30 mins
T1 sequence (whole entry): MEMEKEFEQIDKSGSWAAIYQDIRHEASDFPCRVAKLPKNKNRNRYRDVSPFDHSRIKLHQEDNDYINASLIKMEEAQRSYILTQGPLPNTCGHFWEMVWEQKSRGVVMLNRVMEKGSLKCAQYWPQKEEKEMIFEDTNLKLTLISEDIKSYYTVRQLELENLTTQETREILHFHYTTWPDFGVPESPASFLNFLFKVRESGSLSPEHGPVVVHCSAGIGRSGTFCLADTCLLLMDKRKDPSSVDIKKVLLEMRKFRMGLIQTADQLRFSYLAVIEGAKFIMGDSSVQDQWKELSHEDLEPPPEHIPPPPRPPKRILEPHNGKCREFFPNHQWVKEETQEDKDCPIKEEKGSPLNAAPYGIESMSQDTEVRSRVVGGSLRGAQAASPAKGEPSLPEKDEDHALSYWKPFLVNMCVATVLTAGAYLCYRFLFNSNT
Procedure, shortened: (§2)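 Reaction buffer: 10 citrate pH […], 0.1 M NaCl, 1 mM EDTA, 1 mM dithiothreitol. Enzyme and sample were added with 50 of 4 mM pNPP substrate stock, incubated 30 min at 37 °C, then quenched with 10 N NaOH.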

[2] = target: T2, Tyrosine-protein phosphatase non-receptor type 1 (Homo sapiens, UniProt P18031); assay: as §1; procedure, shortened: as §2
T2 sequence (P18031 whole entry): T1 sequence (whole entry)

Row | inhibition [1] | IC50 [2] | SMILES
1 | Dose-dependent effect | 3.4 µM | COc1cc(O)c(Br)cc1/C=C/C(=O)c1ccc(NC(=O)c2ccc(C(C)(C)C)cc2)cc1
2 | Dose-dependent effect | 3.4 µM | C=CCN(CC=C)c1ccc(C(=O)/C=C/c2cc(Br)c(O)cc2OC)cc1
3 | Dose-dependent effect | 8 µM | COc1cc(O)c(Br)cc1/C=C/C(=O)c1ccc(N2CCOCC2)cc1
4 | Dose-dependent effect | 6.9 µM | C=C(C)C(C)c1cc(C(=O)/C=C/c2cc(Br)c(O)cc2OC)ccc1O (stereo unspecified)
5 | Dose-dependent effect | 7 µM | C=C(C)C(C)c1cc(C(=O)/C=C/c2cc(Br)c(O)cc2OC)ccc1OCC=C(C)C (stereo unspecified)
6 | Dose-dependent effect | 2.6 µM | C=C(C)C(C)c1cc(C(=O)/C=C/c2cc(Br)c(O)cc2O)ccc1OC (stereo unspecified)
7 | Dose-dependent effect | 2.9 µM | COc1cc(O)c(Br)cc1/C=C/C(=O)c1ccc(OC)c(CC=C(C)C)c1
8 | Dose-dependent effect | 15.2 µM | CCOC(=O)COc1ccc(C(=O)/C=C/c2cc(Br)c(O)cc2OC)cc1
9 | – | > 30 µM | COc1cc(O)c(Br)cc1/C=C/C(=O)c1ccc(N(C)C)cc1
10 | Dose-dependent effect | 3.5 µM | COc1cc(O)c(Br)cc1/C=C/C(=O)c1ccc(OCC=C(C)C)cc1
11 | Dose-dependent effect | 11.1 µM | COc1cccc(C(=O)/C=C/c2cc(Br)c(O)cc2OC)c1
12 | Dose-dependent effect | 6.8 µM | COc1cc(O)c(Br)cc1/C=C/C(=O)c1cccc(N)c1
13 | Dose-dependent effect | 2.6 µM | COc1cc(O)c(Br)cc1/C=C/C(=O)c1ccc(N2CCCCC2)cc1
14 | Dose-dependent effect | 7.1 µM | C=CCc1cc(C(=O)/C=C/c2cc(Br)c(O)cc2OC)ccc1O
15 | Dose-dependent effect | 6 µM | COc1cc(O)c(Br)cc1/C=C/C(=O)c1ccc(-n2cccn2)cc1
16 | Dose-dependent effect | 4.9 µM | COc1cc(O)c(Br)cc1/C=C/C(=O)c1cccc(N2CCCCC2)c1
17 | Dose-dependent effect | 4.9 µM | COc1cc(O)c(Br)cc1/C=C/C(=O)c1ccc(OC(=O)c2ccccc2)cc1

The next lines start with the molecule.

Row | SMILES | inhibition [1] | IC50 [2]
18 | C=CCN(CC=C)c1ccccc1C(=O)/C=C/c1cc(Br)c(O)cc1OC | Dose-dependent effect | 3.5 µM
19 | C=C(C)C(C)c1cc(C(=O)/C=C/c2cc(Br)c(OC3CCCCO3)cc2OC)ccc1O (stereo unspecified) | Dose-dependent effect | 10.3 µM
20 | COc1ccc(C(=O)/C=C/c2cc(Br)c(O)cc2OC)cc1 | Dose-dependent effect | 9.9 µM
21 | COc1cc(O)c(Br)cc1/C=C/C(=O)c1ccc(OCc2ccccc2)cc1 | Dose-dependent effect | 2.9 µM
22 | CCOC(=O)CCCOc1ccc(C(=O)/C=C/c2cc(Br)c(O)cc2OC)cc1 | Dose-dependent effect | 10.8 µM
23 | COc1cc(O)c(Br)cc1/C=C/C(=O)c1ccc(OS(=O)(=O)c2ccc(C)cc2)cc1 | Dose-dependent effect | 2.7 µM
24 | COc1cc(O)c(Br)cc1/C=C/C(=O)c1ccc(OC(=O)c2ccc(C(C)(C)C)cc2)cc1 | Dose-dependent effect | 2.4 µM
25 | COc1cc(O)c(Br)cc1/C=C/C(=O)c1ccccc1N1CCCCC1 | Dose-dependent effect | 6.8 µM
26 | COc1cc(O)c(Br)cc1/C=C/C(=O)c1ccc(OCC(=O)O)cc1 | – | > 30 µM
27 | COc1cc(O)c(Br)cc1/C=C/C(=O)c1ccc(O)cc1 | Dose-dependent effect | 13.7 µM
28 | COc1cc(O)c(Br)cc1/C=C/C(=O)c1cccc(NS(C)(=O)=O)c1 | Dose-dependent effect | 11.3 µM
29 | C=C(C)[C@H](C)c1cc(/C=C/C(=O)c2ccc(O)cc2)c(OC)cc1O [LICOCHALCONE E] | – | 20.7 µM
30 | C=CCc1cc(C(=O)/C=C/c2cc(Br)c(O)cc2OC)ccc1OC | Dose-dependent effect | 5.3 µM
31 | COc1cc(O)c(Br)cc1/C=C/C(=O)c1ccc(O)c(CC=C(C)C)c1 | Dose-dependent effect | 4.4 µM
32 | COc1cc(O)c(Br)cc1/C=C/C(=O)c1ccccc1N(C)C | Dose-dependent effect | 13.9 µM
33 | COc1cc(O)c(Br)cc1/C=C/C(=O)c1cc2c(cc1N(C)C)OCO2 | Dose-dependent effect | 6.3 µM
34 | C=CCN(CC=C)c1cccc(C(=O)/C=C/c2cc(Br)c(O)cc2OC)c1 | Dose-dependent effect | 4.5 µM
35 | COc1cc(O)c(Br)cc1/C=C/C(=O)c1ccc(OC(=O)c2ccc(Br)cc2)cc1 | Dose-dependent effect | 2.3 µM
36 | C=C(C)C(C)c1cc(C(=O)/C=C/c2cc(Br)c(OC3CCCCO3)cc2O)ccc1OC (stereo unspecified) | Dose-dependent effect | 2.9 µM
37 | COc1cc(O)c(Br)cc1/C=C/C(=O)c1ccc(OS(C)(=O)=O)cc1 | Dose-dependent effect | 18.4 µM
38 | CCCCOc1ccc(C(=O)/C=C/c2cc(Br)c(O)cc2OC)cc1 | Dose-dependent effect | 4.2 µM
39 | COc1cc(O)c(Br)cc1/C=C/C(=O)c1ccc(OCCCC(=O)O)cc1 | Dose-dependent effect | 30 µM
40 | C=C(C)C(C)c1cc(C(=O)/C=C/c2cc(Br)c(O)cc2OC)ccc1OC (stereo unspecified) | Dose-dependent effect | 1.9 µM
41 | COc1cc(O)c(Br)cc1/C=C/C(=O)c1ccc(N)cc1 | Dose-dependent effect | 6.2 µM
42 | COc1cc(O)c(Br)cc1/C=C/C(=O)c1cccc(N(C)C)c1 | Dose-dependent effect | 26.4 µM
